Laboratory results: ChEMBL document CHEMBL3351902, “Design and synthesis of novel spin-labeled camptothecin derivatives as potent cytotoxic agents” (Bioorg Med Chem, 2014)

Columns and labels:
Assay type in all cases: functional, cell-based
A549 = test: Cytotoxicity against human A549 cells after 72 hrs by SRB assay
MDA-MB-231 = test: Cytotoxicity against human MDA-MB-231 cells after 72 hrs by SRB assay
Procedure, shortened: (§1)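 Cells grown in RPMI-1640 with 2 mM L-glutamine, 25 mM HEPES, 10% heat-inactivated FBS, penicillin/streptomycin and amphotericin B, 5% CO2. Seeded at 4.0–7.5 × 10^3 cells/well into medium containing graded sample concentrations, 72 h at 37 °C. Fixed with 10% TCA for 30 min, stained 0.04% SRB for 30 min, dye solubilized in 10 mM Tris base, absorbance at 515 nm. Triplicate runs with duplicate samples, mean IC50 ± SD.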

KB = test: Cytotoxicity against human KB cells after 72 hrs by SRB assay
[1] = Cytotoxicity against human KBVIN cells after 72 hrs by SRB assay; procedure, shortened: as §1

**Q.** Which IC50 (A549) does the source give for `CC[C@@]1(OC(=O)[C@@H](Cc2ccccc2)N/C(CCOC2CC(C)(C)N([O])C(C)(C)C2)=N/S(=O)(=O)c2ccc(C)cc2)C(=O)OCc2c1cc1n(c2=O)Cc2cc3ccccc3nc2-1` here?
**A.** The IC50 was 170 nM.

**Q.** What about the IC50 (MDA-MB-231) of the same compound?
**A.** The IC50 was 500 nM.

**Q.** And the IC50 (KB)?
**A.** The IC50 was 310 nM.

**Q.** What about the IC50 ([1]; kbvin) of the same compound?
**A.** Its IC50 is 100 nM.

**Q.** With `CC[C@@]1(OC(=O)[C@@H](CC(C)C)N/C(CCOC2CC(C)(C)N([O])C(C)(C)C2)=N/S(=O)(=O)c2ccc(C)cc2)C(=O)OCc2c1cc1n(c2=O)Cc2cc3ccccc3nc2-1` as the compound, how does the IC50 (A549) read?
**A.** Its IC50 is 610 nM.

**Q.** And the IC50 (MDA-MB-231)?
**A.** The IC50 was 840 nM.

**Q.** What about the IC50 (KB) of the same compound?
**A.** Its IC50 is 700 nM.

**Q.** And the IC50 ([1]; kbvin)?
**A.** The IC50 was 740 nM.

**Q.** With `CC[C@@]1(OC(=O)CN/C(CCOC2CC(C)(C)N([O])C(C)(C)C2)=N/S(=O)(=O)c2ccc3ccccc3c2)C(=O)OCc2c1cc1n(c2=O)Cc2cc3ccccc3nc2-1` as the compound, how does the IC50 (A549) read?
**A.** The IC50 was 480 nM.

**Q.** And the IC50 (MDA-MB-231)?
**A.** The IC50 was 610 nM.

**Q.** And the IC50 (KB)?
**A.** Its IC50 is 580 nM.

**Q.** What about the IC50 ([1]; kbvin) of the same compound?
**A.** Its IC50 is 330 nM.

**Q.** With `CC[C@@]1(OC(=O)CN/C(CCOCC2=CC(C)(C)N([O])C2(C)C)=N/S(=O)(=O)c2ccc(C)cc2)C(=O)OCc2c1cc1n(c2=O)Cc2cc3ccccc3nc2-1` as the compound, how does the IC50 (A549) read?
**A.** Its IC50 is 74 nM.

**Q.** And the IC50 (MDA-MB-231)?
**A.** The IC50 was 120 nM.

**Q.** What about the IC50 (KB) of the same compound?
**A.** Its IC50 is 91 nM.

**Q.** What about the IC50 ([1]; kbvin) of the same compound?
**A.** Its IC50 is 94 nM.

**Q.** Which IC50 (A549) does the source give for `CC[C@@]1(OC(=O)CN/C(CCOCC2CC(C)(C)N([O])C(C)(C)C2)=N/S(=O)(=O)c2ccc(C)cc2)C(=O)OCc2c1cc1n(c2=O)Cc2cc3ccccc3nc2-1` here?
**A.** The IC50 was 62 nM.

**Q.** What about the IC50 (MDA-MB-231) of the same compound?
**A.** The IC50 was 91 nM.

**Q.** What about the IC50 (KB) of the same compound?
**A.** Its IC50 is 80 nM.

**Q.** What about the IC50 ([1]; kbvin) of the same compound?
**A.** Its IC50 is 84 nM.

**Q.** For `CC[C@@]1(OC(=O)CN/C(CCOC2CC(C)(C)N([O])C(C)(C)C2)=N/S(=O)(=O)c2ccc(OC)cc2)C(=O)OCc2c1cc1n(c2=O)Cc2cc3ccccc3nc2-1`, which IC50 (A549) is on record?
**A.** The IC50 was 81 nM.

**Q.** And the IC50 (MDA-MB-231)?
**A.** Its IC50 is 270 nM.

**Q.** What about the IC50 (KB) of the same compound?
**A.** Its IC50 is 110 nM.

**Q.** And the IC50 ([1]; kbvin)?
**A.** The IC50 was 96 nM.

**Q.** For `CC[C@@]1(OC(=O)CN/C(CCOC2CC(C)(C)N([O])C(C)(C)C2)=N/S(C)(=O)=O)C(=O)OCc2c1cc1n(c2=O)Cc2cc3ccccc3nc2-1`, which IC50 (A549) is on record?
**A.** The IC50 was 59 nM.

**Q.** What about the IC50 (MDA-MB-231) of the same compound?
**A.** The IC50 was 110 nM.

**Q.** And the IC50 (KB)?
**A.** The IC50 was 71 nM.

**Q.** And the IC50 ([1]; kbvin)?
**A.** The IC50 was 90 nM.

**Q.** Which results are given for `CC[C@@]1(OC(=O)CN/C(CCOCC2=CC(C)(C)N([O])C2(C)C)=N/S(=O)(=O)c2ccc(F)cc2)C(=O)OCc2c1cc1n(c2=O)Cc2cc3ccccc3nc2-1`?
**A.** IC50 (A549): 77 nM; IC50 (MDA-MB-231): 140 nM; IC50 (KB): 120 nM; IC50 ([1]; kbvin): 95 nM

**Q.** Which results are given for `CC[C@@]1(OC(=O)CN/C(CCOCC2=CC(C)(C)N([O])C2(C)C)=N/S(=O)(=O)c2ccc(OC)cc2)C(=O)OCc2c1cc1n(c2=O)Cc2cc3ccccc3nc2-1`?
**A.** IC50 (A549): 90 nM; IC50 (MDA-MB-231): 180 nM; IC50 (KB): 130 nM; IC50 ([1]; kbvin): 150 nM

**Q.** With `CC[C@@]1(OC(=O)[C@H](N/C(CCOC2CC(C)(C)N([O])C(C)(C)C2)=N/S(=O)(=O)c2ccc(C)cc2)C(C)C)C(=O)OCc2c1cc1n(c2=O)Cc2cc3ccccc3nc2-1` as the compound, how does the IC50 (A549) read?
**A.** The IC50 was over 1000 nM.

**Q.** What about the IC50 (MDA-MB-231) of the same compound?
**A.** The IC50 was over 1000 nM.

**Q.** And the IC50 (KB)?
**A.** The IC50 was over 1000 nM.

**Q.** What about the IC50 ([1]; kbvin) of the same compound?
**A.** The IC50 was over 1000 nM.

**Q.** For `CC[C@@]1(OC(=O)CN/C(CCOC2CC(C)(C)N([O])C(C)(C)C2)=N/S(=O)(=O)c2ccc([N+](=O)[O-])cc2)C(=O)OCc2c1cc1n(c2=O)Cc2cc3ccccc3nc2-1`, which IC50 (A549) is on record?
**A.** The IC50 was 58 nM.

**Q.** And the IC50 (MDA-MB-231)?
**A.** The IC50 was 100 nM.

**Q.** What about the IC50 (KB) of the same compound?
**A.** Its IC50 is 59 nM.

**Q.** What about the IC50 ([1]; kbvin) of the same compound?
**A.** The IC50 was 72 nM.

**Q.** For `CC[C@@]1(OC(=O)CN/C(CCOC2CC(C)(C)N([O])C(C)(C)C2)=N/S(=O)(=O)c2cccs2)C(=O)OCc2c1cc1n(c2=O)Cc2cc3ccccc3nc2-1`, which IC50 (A549) is on record?
**A.** The IC50 was 63 nM.

**Q.** And the IC50 (MDA-MB-231)?
**A.** The IC50 was 110 nM.

**Q.** And the IC50 (KB)?
**A.** The IC50 was 63 nM.

**Q.** And the IC50 ([1]; kbvin)?
**A.** Its IC50 is 83 nM.

**Q.** For `CC[C@@]1(OC(=O)CN/C(CCOC2CC(C)(C)N([O])C(C)(C)C2)=N/S(=O)(=O)c2ccc(F)cc2)C(=O)OCc2c1cc1n(c2=O)Cc2cc3ccccc3nc2-1`, which IC50 (A549) is on record?
**A.** The IC50 was 86 nM.

**Q.** And the IC50 (MDA-MB-231)?
**A.** The IC50 was 270 nM.

**Q.** And the IC50 (KB)?
**A.** The IC50 was 120 nM.

**Q.** What about the IC50 ([1]; kbvin) of the same compound?
**A.** The IC50 was 100 nM.

**Q.** Which IC50 (A549) does the source give for `CC[C@@]1(OC(=O)CN/C(CCOC2CC(C)(C)N([O])C(C)(C)C2)=N/S(=O)(=O)c2ccc(Cl)cc2)C(=O)OCc2c1cc1n(c2=O)Cc2cc3ccccc3nc2-1` here?
**A.** Its IC50 is 63 nM.

**Q.** What about the IC50 (MDA-MB-231) of the same compound?
**A.** The IC50 was 190 nM.

**Q.** And the IC50 (KB)?
**A.** Its IC50 is 73 nM.

**Q.** And the IC50 ([1]; kbvin)?
**A.** Its IC50 is 84 nM.

**Q.** For `CC[C@@]1(O)C(=O)OCc2c1cc1n(c2=O)Cc2cc3c(CN(C)C)c(O)ccc3nc2-1` [TOPOTECAN], which IC50 ([1]; Homo sapiens, KBVIN, 72 h) is on record?
**A.** Its IC50 is 400 nM.

**Q.** What does the source list for `CCC(C)[C@@H](N/C(CCOC1CC(C)(C)N([O])C(C)(C)C1)=N/S(=O)(=O)c1ccc(C)cc1)C(=O)O[C@]1(CC)C(=O)OCc2c1cc1n(c2=O)Cc2cc3ccccc3nc2-1` (stereo partly specified)?
**A.** IC50 (A549): > 1000 nM; IC50 (MDA-MB-231): > 1000 nM; IC50 (KB): > 1000 nM; IC50 ([1]; kbvin): > 1000 nM

**Q.** Which results are given for `CC[C@@]1(OC(=O)CN/C(CCOCC2=CC(C)(C)N([O])C2(C)C)=N/S(C)(=O)=O)C(=O)OCc2c1cc1n(c2=O)Cc2cc3ccccc3nc2-1`?
**A.** IC50 (A549): 62.9 nM; IC50 (MDA-MB-231): 103 nM; IC50 (KB): 82.3 nM; IC50 ([1]; kbvin): 83.4 nM

**Q.** With `CCCCS(=O)(=O)/N=C(\CCOC1CC(C)(C)N([O])C(C)(C)C1)NCC(=O)O[C@]1(CC)C(=O)OCc2c1cc1n(c2=O)Cc2cc3ccccc3nc2-1` as the compound, how does the IC50 (A549) read?
**A.** Its IC50 is 62 nM.

**Q.** What about the IC50 (MDA-MB-231) of the same compound?
**A.** Its IC50 is 230 nM.

**Q.** What about the IC50 (KB) of the same compound?
**A.** Its IC50 is 75 nM.

**Q.** What about the IC50 ([1]; kbvin) of the same compound?
**A.** The IC50 was 95 nM.

**Q.** Which IC50 (A549) does the source give for `CC[C@@]1(OC(=O)[C@@H](C)N/C(CCOC2CC(C)(C)N([O])C(C)(C)C2)=N/S(=O)(=O)c2ccc(C)cc2)C(=O)OCc2c1cc1n(c2=O)Cc2cc3ccccc3nc2-1` here?
**A.** The IC50 was 450 nM.

**Q.** And the IC50 (MDA-MB-231)?
**A.** Its IC50 is 530 nM.

**Q.** And the IC50 (KB)?
**A.** Its IC50 is 560 nM.

**Q.** What about the IC50 ([1]; kbvin) of the same compound?
**A.** Its IC50 is 250 nM.

**Q.** For `CC[C@@]1(OC(=O)CN/C(CCOC2CC(C)(C)N([O])C(C)(C)C2)=N/S(=O)(=O)c2ccc(C)cc2)C(=O)OCc2c1cc1n(c2=O)Cc2cc3ccccc3nc2-1`, which IC50 (A549) is on record?
**A.** The IC50 was 76 nM.

**Q.** And the IC50 (MDA-MB-231)?
**A.** Its IC50 is 450 nM.

**Q.** And the IC50 (KB)?
**A.** Its IC50 is 210 nM.

**Q.** And the IC50 ([1]; kbvin)?
**A.** The IC50 was 110 nM.

**Q.** Which results are given for `CC[C@@]1(OC(=O)CN/C(CCOC2CC(C)(C)N([O])C(C)(C)C2)=N/S(=O)(=O)CC)C(=O)OCc2c1cc1n(c2=O)Cc2cc3ccccc3nc2-1`?
**A.** IC50 (A549): 55 nM; IC50 (MDA-MB-231): 80 nM; IC50 (KB): 59 nM; IC50 ([1]; kbvin): 57 nM
